This note sets out measurements from ChEMBL document CHEMBL1926623, “Modification of olivomycin A at the side chain of the aglycon yields the derivative with perspective antitumor characteristics” (Bioorg Med Chem, 2011).

Data set [1] concerns B16. Nature of the data set: Antitumor activity against mouse B16 cells xenografted in B6D2F1 mouse assessed as tumor growth inhibition at 2 mg/kg, iv administered on days 1,4,7,10 and 13 measured 28 days post tumor challenge. In kind it is functional. The note with it: B16, 672 h, read-out: GI. Put shortly:
(§1)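 B6D2F1 mice, 10 per group, received 10⁶ B16 melanoma cells s.c. into the right flank on day 0. Compound diluted in saline was given iv on days 1, 4, 7, 10, 13 (5 injections) or days 1–22 every third day (8 injections). Controls were left untreated, and mice were sacrificed by day 28. ITG% = (Mc−Mt)/Mc × 100, using calculated tumor weight (a×b×c)/2.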

Data set [2] has as its system P388. The data set is described as follows: Antitumor activity against mouse P388 cells xenografted in B6D2F1 mouse assessed as increase in lifespan at 2 mg/kg, ip administered daily for 5 days relative to untreated control. The data set is classed as functional. Conditions: route intraperitoneal. Put shortly: (§2)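 Each group of 10 B6D2F1 mice received 10^6 P388 lymphoma cells ip on day 0. Drug was dissolved in 0.1% DMSO, diluted with saline and given once daily for 5 days; controls were untreated. ILS (%) = (Dt−Dc)/Dc × 100, where Dt and Dc are mean survival times in days for treated and control groups.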

Data set [3] relates to P388. Nature of the data set: Antitumor activity against mouse P388 cells xenografted in B6D2F1 mouse assessed as increase in lifespan at 1 mg/kg, ip administered daily for 5 days relative to untreated control. The data set is classed as functional. Conditions: route intraperitoneal. Put shortly:
as §2

In another data set the test system is HCT-116. Nature of the data set: Antiproliferative activity against human HCT116 cells after 72 hrs by MTT assay. The data set is classed as functional, cell-based. Put shortly: (§3)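 Cells from ATCC grown in DMEM or RPMI-1640 with 5% FCS, 2 mM L-glutamine, and penicillin/streptomycin at 37 °C, 5% CO2. 5 × 10³ log-phase cells per well were exposed to serial dilutions (from 10 mM DMSO stocks; 0.1% DMSO vehicle control), each dose in duplicate, for 72 h. MTT was added for 2 h and absorbance read at 540 nm. IC50 is the 50% viability inhibition versus vehicle. Mean ± SD of 4–5 independent experiments.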
(In general: Tetrazolium assays rely on reduction of a dye to a coloured formazan, in cell work by metabolically active cells.)

The subject of data set [4] is B16. The data set is described as follows: Antitumor activity against mouse B16 cells xenografted in B6D2F1 mouse assessed as tumor growth inhibition at 2 mg/kg, iv administered on days 1,4,7,10,13,16,19 and 22 measured 28 days post tumor challenge. The data set is classed as functional. The note with it: B16, 672 h, read-out: GI. Put shortly:
as §1

A further data set relates to K562. Nature of the data set: Antiproliferative activity against human K562 cells after 72 hrs by MTT assay. In kind it is functional, cell-based. The essentials:
as §3

The nature of data set [5]: Toxicity in mouse P388 cells xenografted B6D2F1 mouse assessed as mortality at 4 mg/kg, ip administered daily for 5 days. In kind it is organism-based. Also noted: dose 4 mg/kg, route intraperitoneal. Conditions: in vivo, read-out: Activity. The essentials: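 B6D2F1 mice, 10 per group, were inoculated ip with 10^6 P388 cells on day 0. Drug in 0.1% DMSO, diluted in saline, was given daily for 5 days. Physical condition, body weight, behaviour, nutrition and hair cover were monitored daily. Mortality was scored as drug-related toxicity deaths.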

The subject of data set [6] is Nucleic Acid. The data set is described as follows: Binding affinity to Salmon sperm DNA at 1.34 uM by Scatchard plot analysis. The data set is classed as nucleic-acid assay. The note with it: Salmonidae.
The test system of data set [7] is Nucleic Acid. Nature of the data set: Binding affinity to Salmon sperm DNA assessed as increase in fluorescence at 1.34 uM by spectrophotometry. The data set is classed as nucleic-acid assay. The note with it: Salmonidae.
The subject of data set [8] is Nucleic Acid. Nature of the data set: Binding affinity to Salmon sperm DNA assessed as increase in fluorescence at 1.34 uM by spectrophotometry. The note with it: Salmonidae.

Bounds are passed on as bounds.

The IC50 is the concentration needed to halve the response being measured. A higher IC50 goes with lower potency. Take `CO[C@H]1[C@H](O)C[C@@H](O[C@@H]2C[C@H](Oc3cc(O)c4c(O)c5c(cc4c3)C[C@@H]([C@H](OC)C(=O)[C@@H](O)[C@@H](C)O)[C@H](O[C@H]3C[C@H](O[C@H]4C[C@H](O[C@H]6C[C@@](C)(O)[C@@H](OC(=O)C(C)C)[C@H](C)O6)[C@H](O)[C@@H](C)O4)[C@H](O)[C@@H](C)O3)C5=O)O[C@H](C)[C@H]2OC(C)=O)O[C@@H]1C` [OLIVOMYCIN A]: the results for the inhibition in vivo at 2 mg/kg in the data set on B16 [1] and with B16 [4] were 48% and 45%, respectively. Moreover, the figures for the Activity in the data set with P388 [2] and in the data set on P388 [3] were 35% and 24%, respectively. The IC50 in the data set with HCT-116 came to 20 nM; in the data set on K562 it was 50 nM. In addition, the mortality at 120 h in data set [5] stood at 87%.

With `CO[C@H]1[C@H](O)C[C@@H](O[C@@H]2C[C@H](Oc3cc(O)c4c(O)c5c(cc4c3)C[C@@H]([C@H](OC)C(=O)O)[C@H](O[C@H]3C[C@H](O[C@H]4C[C@H](O[C@H]6C[C@@](C)(O)[C@@H](OC(=O)C(C)C)[C@H](C)O6)[C@H](O)[C@@H](C)O4)[C@H](O)[C@@H](C)O3)C5=O)O[C@H](C)[C@H]2OC(C)=O)O[C@@H]1C` [OLIVOMYCIN SA], in the data set with Nucleic Acid [6], the K worked out at 2.1 ×10⁴ /M. For the same compound, the Activity entry in the data set on Nucleic Acid [7] and in the data set on Nucleic Acid [8] was “Dose-dependent effect” each time. The values for the IC50 with HCT-116 and with K562 were 2000 nM and 2200 nM, respectively.

As to `CO[C@H]1[C@H](O)C[C@@H](O[C@@H]2C[C@H](Oc3cc(O)c4c(O)c5c(cc4c3)C[C@@H]([C@H](OC)C(=O)NCCCO)[C@H](O[C@H]3C[C@H](O[C@H]4C[C@H](O[C@H]6C[C@@](C)(O)[C@@H](OC(=O)C(C)C)[C@H](C)O6)[C@H](O)[C@@H](C)O4)[C@H](O)[C@@H](C)O3)C5=O)O[C@H](C)[C@H]2OC(C)=O)O[C@@H]1C`, in the data set on HCT-116, the IC50 is 156 nM.

In the case of `CO[C@H]1[C@H](O)C[C@@H](O[C@@H]2C[C@H](Oc3cc(O)c4c(O)c5c(cc4c3)C[C@@H]([C@H](OC)C(N)=O)[C@H](O[C@H]3C[C@H](O[C@H]4C[C@H](O[C@H]6C[C@@](C)(O)[C@@H](OC(=O)C(C)C)[C@H](C)O6)[C@H](O)[C@@H](C)O4)[C@H](O)[C@@H](C)O3)C5=O)O[C@H](C)[C@H]2OC(C)=O)O[C@@H]1C`, the midpoint of inhibition with HCT-116, the IC50, lay at 100 nM.

For the compound `CO[C@H]1[C@H](O)C[C@@H](O[C@@H]2C[C@H](Oc3cc(O)c4c(O)c5c(cc4c3)C[C@@H]([C@H](OC)C(=O)NCc3ccc(F)cc3)[C@H](O[C@H]3C[C@H](O[C@H]4C[C@H](O[C@H]6C[C@@](C)(O)[C@@H](OC(=O)C(C)C)[C@H](C)O6)[C@H](O)[C@@H](C)O4)[C@H](O)[C@@H](C)O3)C5=O)O[C@H](C)[C@H]2OC(C)=O)O[C@@H]1C`, the IC50 in the data set with HCT-116 stood at 278 nM; in the data set on K562, 148 nM.

The compound `CNC(=O)[C@@H](OC)[C@@H]1Cc2cc3cc(O[C@H]4C[C@@H](O[C@@H]5C[C@@H](O)[C@H](OC)[C@@H](C)O5)[C@H](OC(C)=O)[C@@H](C)O4)cc(O)c3c(O)c2C(=O)[C@H]1O[C@H]1C[C@H](O[C@H]2C[C@H](O[C@H]3C[C@@](C)(O)[C@@H](OC(=O)C(C)C)[C@H](C)O3)[C@H](O)[C@@H](C)O2)[C@H](O)[C@@H](C)O1` yielded a concentration for half-maximal inhibition (IC50) in the data set on HCT-116 of 120 nM.

Regarding `COC(=O)[C@H](C)NC(=O)[C@@H](OC)[C@@H]1Cc2cc3cc(O[C@H]4C[C@@H](O[C@@H]5C[C@@H](O)[C@H](OC)[C@@H](C)O5)[C@H](OC(C)=O)[C@@H](C)O4)cc(O)c3c(O)c2C(=O)[C@H]1O[C@H]1C[C@H](O[C@H]2C[C@H](O[C@H]3C[C@@](C)(O)[C@@H](OC(=O)C(C)C)[C@H](C)O3)[C@H](O)[C@@H](C)O2)[C@H](O)[C@@H](C)O1`, the IC50 in the data set with HCT-116 was found to be 20 nM; in the data set on K562, 63 nM.

Regarding `CO[C@H]1[C@H](O)C[C@@H](O[C@@H]2C[C@H](Oc3cc(O)c4c(O)c5c(cc4c3)C[C@@H]([C@H](OC)C(=O)NCCN(C)C)[C@H](O[C@H]3C[C@H](O[C@H]4C[C@H](O[C@H]6C[C@@](C)(O)[C@@H](OC(=O)C(C)C)[C@H](C)O6)[C@H](O)[C@@H](C)O4)[C@H](O)[C@@H](C)O3)C5=O)O[C@H](C)[C@H]2OC(C)=O)O[C@@H]1C`, the IC50 was found to be 20 nM in the data set on HCT-116 and 47 nM in the data set with K562.

As for `CO[C@H]1[C@H](O)C[C@@H](O[C@@H]2C[C@H](Oc3cc(O)c4c(O)c5c(cc4c3)C[C@@H]([C@H](OC)C(=O)N[C@@H]3[C@@H](O)[C@@H](O)[C@@H](CO)O[C@H]3O)[C@H](O[C@H]3C[C@H](O[C@H]4C[C@H](O[C@H]6C[C@@](C)(O)[C@@H](OC(=O)C(C)C)[C@H](C)O6)[C@H](O)[C@@H](C)O4)[C@H](O)[C@@H](C)O3)C5=O)O[C@H](C)[C@H]2OC(C)=O)O[C@@H]1C`, the IC50 in the data set on HCT-116 was above 12500 nM; with K562, 2390 nM.

As for `CO[C@H]1[C@H](O)C[C@@H](O[C@@H]2C[C@H](Oc3cc(O)c4c(O)c5c(cc4c3)C[C@@H]([C@H](OC)C(=O)NC3C4CC6CC(C4)CC3C6)[C@H](O[C@H]3C[C@H](O[C@H]4C[C@H](O[C@H]6C[C@@](C)(O)[C@@H](OC(=O)C(C)C)[C@H](C)O6)[C@H](O)[C@@H](C)O4)[C@H](O)[C@@H](C)O3)C5=O)O[C@H](C)[C@H]2OC(C)=O)O[C@@H]1C` (some centres undefined), in the data set on HCT-116, the concentration for half-maximal inhibition (IC50) came to 180 nM.
